Data from ChEMBL document CHEMBL4622848, “Syntheses, in vitro α-amylase and α-glucosidase dual inhibitory activities of 4-amino-1,2,4-triazole derivatives their molecular docking and kinetic studies” (Bioorg Med Chem, 2020).

Key:
[1] = Inhibition of rat intestinal alpha-glucosidase using p-nitrophenyl-alpha-D-glucopyranoside as substrate preincubated for 5 mins followed by substrate addition and measured after 5 mins by spectrophotometric analysis
How it was run: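 Enzyme source: rat intestinal acetone powder in saline (100:1 w/v), sonicated and centrifuged; supernatant used. Samples (5 mg/mL in DMSO) in 100 mM phosphate buffer pH 6.8, incubated 5 min with enzyme. Then 5 mM p-nitrophenyl-α-D-glucopyranoside added, and p-nitrophenol read at 405 nm after 5 min. Blanks had buffer in place of substrate, controls had DMSO. Inhibition computed from control and sample absorbance.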

Alpha amylase = target: T1, Alpha amylase (Homo sapiens, UniProt P0DUB6); test: Inhibition of alpha-amylase (unknown origin) using starch as substrate preincubated for 10 mins followed by substrate addition and measured after 10 mins by dinitrosalicylic acid reagent based assay
T1 sequence (P0DUB6 whole entry): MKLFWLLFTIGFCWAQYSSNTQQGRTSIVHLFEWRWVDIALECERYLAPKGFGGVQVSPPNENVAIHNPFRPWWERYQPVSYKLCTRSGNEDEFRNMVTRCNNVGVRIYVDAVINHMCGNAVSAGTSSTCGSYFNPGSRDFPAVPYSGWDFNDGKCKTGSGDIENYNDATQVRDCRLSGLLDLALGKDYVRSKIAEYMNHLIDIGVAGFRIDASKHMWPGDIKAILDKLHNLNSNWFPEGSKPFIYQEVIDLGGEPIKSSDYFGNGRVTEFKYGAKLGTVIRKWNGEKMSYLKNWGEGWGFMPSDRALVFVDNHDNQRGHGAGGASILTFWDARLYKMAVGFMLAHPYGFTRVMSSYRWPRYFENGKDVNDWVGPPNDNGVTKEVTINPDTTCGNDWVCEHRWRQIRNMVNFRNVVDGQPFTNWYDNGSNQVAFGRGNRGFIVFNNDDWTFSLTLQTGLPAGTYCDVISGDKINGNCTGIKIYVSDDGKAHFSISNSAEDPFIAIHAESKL
How it was run: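 Enzyme at 0.5 mg/mL in […] pH 6.9, preincubated 10 min at 25 °C with test sample (100, 200, 400, 800, 1000 µg/mL). Then 1% starch in 0.02 M sodium phosphate pH 6.9 added, 10 min at 25 °C.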

Homo sapiens [2] = organism: Homo sapiens; test: Uncompetitive inhibition of alpha-glucosidase (unknown origin) assessed as Vmax using varying levels of para-nitrophenyl-R-D-maltoside as substrate incubated for 30 mins by Lineweaver-Burk plot analysis
How it was run: (§1)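 Enzyme at 0.2 mg/mL per well in deionized water with PIPES pH 7.0. Inhibitor at 0.0625–0.4 mM (0.0625, 0.125, 0.3, 0.4), substrate p-nitrophenyl-R-D-maltoside at 0.1, 0.2, 0.4, 0.8 and 1.0 mM. Incubated 30 min at 25 °C with readings at 1-min intervals on a plate reader. Km and Vmax derived by enzyme-kinetic graph fitting.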

Homo sapiens [3] = organism: Homo sapiens; test: Uncompetitive inhibition of alpha-glucosidase (unknown origin) assessed as Km using varying levels of para-nitrophenyl-R-D-maltoside as substrate incubated for 30 mins by Lineweaver-Burk plot analysis; how it was run: as §1
[4] = test system: COc1cc(/C=N/n2cnnc2)ccc1F; test: (§2) Mixed type inhibition of alpha-amylase (unknown origin) assessed as Km using varying level of para-nitrophenyl-R-D-maltoside as substrate incubated for 30 mins by Lineweaver-Burk plot analysis; conditions: Homo sapiens
How it was run: (§3)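 Kinetics run with inhibitor at 0.0625, 0.125, 0.3 and 0.4 mM and p-nitrophenyl-R-D-maltoside at 0.1, 0.2, 0.4, 0.8 and 1.0 mM. Enzyme at 0.2 mg/mL per well in deionized water, PIPES buffer pH 7.0, 30 min at 25 °C, absorbance on a plate reader. Vmax and Km obtained by enzyme-kinetic graph fitting.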

[5] = test system: O=[N+]([O-])c1ccc(/C=N/n2cnnc2)cc1; test: as §2; conditions: Homo sapiens; how it was run: as §3
[6] = test system: COc1ccc(/C=N/n2cnnc2)c(F)c1; test: as §2; conditions: Homo sapiens; how it was run: as §3
[7] = test system: O=[N+]([O-])c1cc(O)cc(/C=N/n2cnnc2)c1; test: as §2; conditions: Homo sapiens; how it was run: as §3
[8] = test system: Oc1ccc(/C=N/n2cnnc2)cc1Br; test: as §2; conditions: Homo sapiens; how it was run: as §3
Oc1ccc(/C=N/n2cnnc2)cc1 [9] = test: as §2; conditions: Homo sapiens; how it was run: as §3
[10] = test system: Clc1ccc(/C=N/n2cnnc2)c(Cl)c1; test: as §2; conditions: Homo sapiens; how it was run: as §3
Nc1ncccc1/C=N/n1cnnc1 [11] = test: as §2; conditions: Homo sapiens; how it was run: as §3
[12] = test system: C(=N/n1cnnc1)\c1cc2ccccc2[nH]1; test: as §2; conditions: Homo sapiens; how it was run: as §3
[13] = test system: COc1cc(/C=N/n2cnnc2)cc(OC)c1Br; test: as §2; conditions: Homo sapiens; how it was run: as §3
[14] = test system: COc1cc(/C=N/n2cnnc2)ccc1F; test: (§4) Mixed type inhibition of alpha-amylase (unknown origin) assessed as Vmax using varying levels of para-nitrophenyl-R-D-maltoside as substrate incubated for 30 mins by Lineweaver-Burk plot analysis; conditions: Homo sapiens; how it was run: as §3
[15] = test system: O=[N+]([O-])c1ccc(/C=N/n2cnnc2)cc1; test: as §4; conditions: Homo sapiens; how it was run: as §3
[16] = test system: COc1ccc(/C=N/n2cnnc2)c(F)c1; test: as §4; conditions: Homo sapiens; how it was run: as §3
[17] = test system: O=[N+]([O-])c1cc(O)cc(/C=N/n2cnnc2)c1; test: as §4; conditions: Homo sapiens; how it was run: as §3
[18] = test system: Oc1ccc(/C=N/n2cnnc2)cc1Br; test: as §4; conditions: Homo sapiens; how it was run: as §3
Oc1ccc(/C=N/n2cnnc2)cc1 [19] = test: as §4; conditions: Homo sapiens; how it was run: as §3
[20] = test system: Clc1ccc(/C=N/n2cnnc2)c(Cl)c1; test: as §4; conditions: Homo sapiens; how it was run: as §3
Nc1ncccc1/C=N/n1cnnc1 [21] = test: as §4; conditions: Homo sapiens; how it was run: as §3
[22] = test system: C(=N/n1cnnc1)\c1cc2ccccc2[nH]1; test: as §4; conditions: Homo sapiens; how it was run: as §3
[23] = test system: COc1cc(/C=N/n2cnnc2)cc(OC)c1Br; test: as §4; conditions: Homo sapiens; how it was run: as §3

| Molecule | IC50 [1] [µM] | IC50 (Alpha amylase) [µM] | further results |
| --- | --- | --- | --- |
| C(=N\n1cnnc1)/c1ccc(OCc2ccccc2)cc1 | 5.44 | 5.04 |  |
| CCOc1cc(/C=N/n2cnnc2)ccc1OC | 5.47 | 5.22 |  |
| C(=N\n1cnnc1)/c1cc2ccccc2[nH]1 | 2.09 | 2.01 | Vmax (Homo sapiens [2]): 703 µM/min; Km (Homo sapiens [3]): 300 µM |
| COc1ccc(Br)c(/C=N/n2cnnc2)c1O | 5.52 | 5.25 |  |
| COc1ccc(Br)cc1/C=N/n1cnnc1 | 3.46 | 3.3 |  |
| Oc1ccc(/C=N/n2cnnc2)cc1 | 2.62 | 2.99 | Vmax (Homo sapiens [2]): 701 µM/min; Km (Homo sapiens [3]): 400 µM |
| COc1cc(/C=N/n2cnnc2)cc(OC)c1Br | 2.52 | 2.25 | Vmax (Homo sapiens [2]): 690 µM/min; Km (Homo sapiens [3]): 700 µM |
| Alpha amylase (Homo sapiens) (from UniProt P0DUB6) |  |  | Km [4]: 1300 µM; Km [5]: 900 µM; Km [6]: 1300 µM; Km [7]: 1300 µM; Km [8]: 1200 µM; Km (Oc1ccc(/C=N/n2cnnc2)cc1 [9]): 1300 µM; Km [10]: 1200 µM; Km (Nc1ncccc1/C=N/n1cnnc1 [11]): 1000 µM; Km [12]: 1500 µM; Km [13]: 1300 µM; Vmax [14]: 241 µM/min; Vmax [15]: 207 µM/min; Vmax [16]: 238 µM/min; Vmax [17]: 232 µM/min; Vmax [18]: 221 µM/min; Vmax (Oc1ccc(/C=N/n2cnnc2)cc1 [19]): 237 µM/min; Vmax [20]: 221 µM/min; Vmax (Nc1ncccc1/C=N/n1cnnc1 [21]): 213 µM/min; Vmax [22]: 256 µM/min; Vmax [23]: 242 µM/min |
| Clc1ccc(/C=N/n2cnnc2)c(Cl)c1 | 2.49 | 2.18 | Vmax (Homo sapiens [2]): 685 µM/min; Km (Homo sapiens [3]): 500 µM |
| Oc1ccc(/C=N/n2cnnc2)cc1O | 5.44 | 5.69 |  |
| CCOc1ccc(/C=N/n2cnnc2)cc1OC | 5.36 | 5.24 |  |
| Oc1ccc(/C=N/n2cnnc2)c(O)c1O | 5.74 | 5.92 |  |
| Oc1ccc(/C=N/n2cnnc2)cc1Br | 2.37 | 2.27 | Vmax (Homo sapiens [2]): 698 µM/min; Km (Homo sapiens [3]): 400 µM |
| Oc1ccc(O)c(/C=N/n2cnnc2)c1 | 5.37 | 5.27 |  |
| Cc1ccc(/C=N/n2cnnc2)c(C)c1 | 4.27 | 4.34 |  |
| Clc1ccc(/C=N/n2cnnc2)cc1 | 4.28 | 4.36 |  |
| CC(C)(C)c1ccc(/C=N/n2cnnc2)cc1 | 6.37 | 6.44 |  |
| C(=N\n1cnnc1)/c1c2ccccc2cc2ccccc12 | 5.41 | 5.27 |  |
| C[C@H]1O[C@H](O[C@H]2[C@H](O)[C@@H](O)[C@@H](O[C@H]3[C@H](O)[C@@H](O)C(O)O[C@@H]3CO)O[C@@H]2CO)[C@H](O)[C@@H](O)[C@@H]1N[C@H]1C=C(CO)[C@@H](O)[C@H](O)[C@H]1O (some centres not stated) [ACARBOSE] | 1.99 |  |  |
| COc1cc(/C=N/n2cnnc2)cc(OC)c1OC | 5.46 | 5.12 |  |
| O=[N+]([O-])c1ccc(/C=N/n2cnnc2)cc1 | 2.47 | 2.36 | Vmax (Homo sapiens [2]): 680 µM/min; Km (Homo sapiens [3]): 500 µM |
| O=[N+]([O-])c1ccc(Cl)c(/C=N/n2cnnc2)c1 | 4.37 | 4.46 |  |

The remaining molecules from weak to strong by IC50 [1], led by results:

| IC50 [1] [µM] | IC50 (Alpha amylase) [µM] | Molecule | further results |
| --- | --- | --- | --- |
| 6.54 | 6.23 | COc1ccc(/C=N/n2cnnc2)cc1OCc1ccccc1 |  |
| 6.34 | 6.23 | CC(C)(C)c1cc(/C=N/n2cnnc2)c(C(C)(C)C)cc1O |  |
| 6.3 | 6.41 | C(=N\n1cnnc1)/c1cc2ccc3cccc4ccc(c1)c2c34 |  |
| 5.44 | 5.95 | Oc1ccc(/C=N/n2cnnc2)c(O)c1 |  |
| 5.37 | 5.97 | O=[N+]([O-])c1cccc(/C=N/n2cnnc2)c1 |  |
| 5.3 | 5.94 | COc1cc(/C=N/n2cnnc2)ccc1O |  |
| 4.29 | 4.37 | COc1cccc(OC)c1/C=N/n1cnnc1 |  |
| 4.28 | 4.37 | COc1ccc(/C=N/n2cnnc2)c(OC)c1 |  |
| 3.27 | 3.31 | COc1cc(/C=N/n2cnnc2)cc(OC)c1O |  |
| 2.44 | 2.28 | Nc1ncccc1/C=N/n1cnnc1 | Vmax (Homo sapiens [2]): 685 µM/min; Km (Homo sapiens [3]): 500 µM |
| 2.33 | 2.9 | COc1ccc(/C=N/n2cnnc2)c(F)c1 | Vmax (Homo sapiens [2]): 701 µM/min; Km (Homo sapiens [3]): 500 µM |
| 2.31 | 2.41 | O=[N+]([O-])c1cc(O)cc(/C=N/n2cnnc2)c1 | Vmax (Homo sapiens [2]): 695 µM/min; Km (Homo sapiens [3]): 500 µM |
| 2.27 | 2.33 | COc1cc(/C=N/n2cnnc2)ccc1F | Vmax (Homo sapiens [2]): 697 µM/min; Km (Homo sapiens [3]): 500 µM |
